Laboratory results taken from ChEMBL document CHEMBL1133020, “Structure-based design, synthesis, and biological evaluation of novel pyrrolyl aryl sulfones: HIV-1 non-nucleoside reverse transcriptase inhibitors active at nanomolar concentrations” (J Med Chem, 2000).

What was measured:
MT4 [1] = assay: 50% cytotoxic concentration against mock-infected MT-4 cells using MTT method; assay type: functional; settings: Homo sapiens
How it was run: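 Viability of mock-infected MT-4 cells run in parallel with the antiviral assay; viable cells counted by MTT; CC50 = dose (µM) reducing viability by 50%.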

MT4 [2] = assay: Effective concentration against HIV-1 induced cytopathicity in MT-4 cells using MTT method; assay type: functional, cell-based; settings: Homo sapiens
How it was run: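 MT-4 cells acutely infected with HIV-1; inhibition of virus-induced cytopathicity; viable cells determined by MTT; EC50 = dose (µM) giving 50% protection from cytopathicity.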

[3] = Selectivity index, ratio of CC50 to EC50; assay type: functional
How it was run: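 Ratio of CC50 (mock-infected MT-4 viability, MTT) to EC50 (protection of MT-4 cells from HIV-1 cytopathicity, MTT).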

Compound: C=Cc1cc(C(=O)OCC)n(S(=O)(=O)c2cc(Cl)ccc2N)c1
- CC50 (MT4 [1]): 47 µM
- EC50 (MT4 [2]): 0.17 µM
- Selectivity [3]: 274

Compound: CCOC(=O)c1cc(CNc2ccccc2)cn1S(=O)(=O)c1cc(Cl)ccc1N
- CC50 (MT4 [1]): > 200 µM
- EC50 (MT4 [2]): 3.1 µM
- Selectivity [3]: > 55.5

Compound: CCOC(=O)c1cc(C)cn1S(=O)(=O)c1cc(Cl)ccc1N
- CC50 (MT4 [1]): > 200 µM
- EC50 (MT4 [2]): 0.09 µM
- Selectivity [3]: > 2220

Compound: CCOC(=O)c1cc(COc2ccccc2)cn1S(=O)(=O)c1cc(Cl)ccc1N
- CC50 (MT4 [1]): > 200 µM
- EC50 (MT4 [2]): 4.1 µM
- Selectivity [3]: > 49

Compound: CC(C)OC(=O)c1cc(CO)cn1S(=O)(=O)c1cc(Cl)ccc1N
- CC50 (MT4 [1]): 116 µM
- EC50 (MT4 [2]): 0.1 µM
- Selectivity [3]: 1160

Compound: CCOC(=O)c1cc(COC)cn1S(=O)(=O)c1cc(Cl)ccc1N
- CC50 (MT4 [1]): > 200 µM
- EC50 (MT4 [2]): 0.4 µM
- Selectivity [3]: > 500

Compound: CC(C)OC(=O)c1cc(CNc2ccccc2)cn1S(=O)(=O)c1cc(Cl)ccc1N
- CC50 (MT4 [1]): 40 µM
- EC50 (MT4 [2]): 0.2 µM
- Selectivity [3]: 200

Compound: CCOC(=O)c1cccn1S(=O)(=O)c1cc(Cl)ccc1-n1cccc1
- CC50 (MT4 [1]): 110 µM
- EC50 (MT4 [2]): > 110 µM

Compound: CCOC(=O)c1cc(CO)cn1S(=O)(=O)c1cc(Cl)ccc1N
- CC50 (MT4 [1]): 240 µM
- EC50 (MT4 [2]): 0.045 µM
- Selectivity [3]: 5330

Compound: CCOC(=O)c1cccn1S(=O)(=O)c1cc(Cl)ccc1N
- CC50 (MT4 [1]): > 200 µM
- Selectivity [3]: > 1430

Compound: CCOC(=O)c1cccn1S(=O)(=O)c1c(N)cccc1Cl
- CC50 (MT4 [1]): 180 µM
- EC50 (MT4 [2]): 72 µM
- Selectivity [3]: 2.5

Compound: CCOC(=O)c1cc(C(C)O)cn1S(=O)(=O)c1cc(Cl)ccc1N (stereo unspecified)
- CC50 (MT4 [1]): 115 µM
- EC50 (MT4 [2]): 0.25 µM
- Selectivity [3]: 460

Compound: Cc1ccnc2c1NC(=O)c1cccnc1N2C1CC1 [NEVIRAPINE]
- CC50 (MT4 [1]): > 200 µM
- EC50 (MT4 [2]): 0.35 µM
